Compounds with a hit are over-represented: about 3.5% of the library has one in this group of screens.
b-catenin transl: alters nuclear translocation of beta-catenin in HeLa cells. immunofluorescence imaging. nuclear translocation activity, % at 5 µM. 0.3% of 190,000 active;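 active means nuclear translocation activity above 50% at 5 µM, with a well cell count of 50 or more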;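 further: per-cell ratio of nuclear to cytoplasmic median beta-catenin stain intensity; plate controls were DMSO negative control for no effect and GSK-3 inhibitor IX positive control for full effect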
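Test system: human HeLa cells, native beta-catenin. Compound dosing: 5 µM primary single dose, 0.1% DMSO, 0.02–20 µM confirmation series. Incubation: compound exposure 24 h at 37°C. Detection: beta-catenin immunostaining with DAPI counterstain, 20x imaging, 6 fields/well. Read-out basis: Nuclear/cytoplasmic beta-catenin signal ratio, % activation.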
MT stabilizer: microtubule stabilization, imaging screen | HeLa tubulin immunostaining HCS, 24 h; share of cells brighter than vehicle mean+2SD | % tubulin-high responders, % at 10 µM | 0.83% of 200,000 active;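 active means plate Z-score above 3 for both tubulin-high and condensed-nucleus cell shares, with cell loss under 80%, at 10 µM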;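 further: anti alpha tubulin signal scored within the nucleus-defined area of each cell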
BB579 growth dn: chemicals that inhibit yeast BB579 growth in restrictive medium (lifespan-shortening candidates); S. cerevisiae BB579 growth, OD615, 48 h; inhibition, % at 10 µM; 0.51% of 140,000 active; AID 804;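 active means inhibition above a set limit, 3 SD over the mean compound inhibition, cut at about 44% in these data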
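System: Saccharomyces cerevisiae DeaD strain BB579, replicative lifespan model yeast. Buffer or medium: restrictive glucose-based CSMM-D medium. Doses: one dose, 10 µM compound with 0.25% DMSO. Timing: 4 h preincubation and 48 h exposure at 30 °C. Detection: turbidity as optical density at 615 nm. Benchmarks: amphotericin B 10 µg/mL, positive.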
Efa HMGR inh: blocks class II HMG-CoA reductase of Enterococcus faecalis; purified E. faecalis HMGR, NADPH absorbance 340 nm kinetic; inhibition, % at 10 µM; 0.41% of 190,000 active; AID 1066;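 active means inhibition above a set limit, the median over all tested compounds plus 3 SD, cut at about 9.5% in these data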;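 further: enzyme runs in reverse so mevalonate oxidation gives rising NADPH absorbance; 0% = complete reaction with DMSO and 100% = background rate lacking mevalonate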
RAM inhibit: inhibitors of the yeast RAM network; AID 868; S. cerevisiae dse1pr::URA3 reporter, 5-FOA growth OD615, 2 d; analog-sensitive cbk1-as2 kinase mutant strain; inhibition, % at 50 µM; 1.8% of 190,000 active;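 active means inhibition above a set limit, 3 SD over mean compound inhibition, cut at about 8.4% in these data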;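 further: 0% = DMSO-only wells with no growth and 100% = 10 µM 1-NA-PP1 full growth; inhibition rescues growth on 5-FOA so higher OD means more RAM inhibition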
Yeast lifespan up: extends the lifespan of yeast | S. cerevisiae growth with nicotinamide, OD615; deaD strain in restrictive glucose medium | AID 775 | inhibition of the nicotinamide effect, % at 10 µM | 0.68% of 130,000 active;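 active means inhibition above a set limit, placed 3 SD over the median of all compounds, cut at about 26% in these data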;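 further: 0% = nicotinamide-treated wells and 100% = cells grown without nicotinamide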
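Test system: DeaD-strain S. cerevisiae / Buffer or medium: restrictive glucose medium / Also added: nicotinamide 1.5 mM / Doses: one concentration, 10 µM, DMSO 0.25% / Schedule: 48 h at 30 °C / Signal: OD615 measurement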
An asterisk follows results filed as active; nt = no result shown.

SMILES | b-catenin transl | MT stabilizer | BB579 growth dn | Efa HMGR inh | RAM inhibit | Yeast lifespan up
CS(=O)(=O)N1CCN(C(=O)c2ccccc2F)CC1 | nt | 2 | 50* | -2 | 1 | -7
O=C1CSc2ccc(C(=O)O)cc2N1 | 3 | 3 | nt | 0 | 1 | nt
O=C1CSC(c2cn(-c3ccccc3)nc2-c2cc3ccccc3oc2=O)N1Cc1ccccc1 (stereo not drawn) | nt | 31* | -42 | -1 | 6 | -17
Fc1ccc2nc3[nH]c4ccccc4c3nc2c1 | 3 | 8 | 63* | 0 | 8.9* | -29
Oc1ccc(CN2CCCCC2)c2cccnc12 | -4 | 4 | 45* | -6 | -1 | nt
CC1CCN(c2oc(Cc3cccc4ccccc34)nc2C#N)CC1 | -1 | 3 | -31 | -7 | 10* | -20
COc1ccc(NC(=O)Cn2c(=O)n(CC3CCCO3)c(=O)c3ccccc32)c(OC)c1 (stereo not drawn) | 0 | 5 | nt | -5 | 5 | nt
O=C(c1cc2c(ccc3ccccc32)oc1=O)N1CCCC1 | 2 | 4 | -24 | 2 | 0 | -2
CCSc1nc(N)nc(-c2cccs2)c1C#N | -2 | 2 | 84* | -5 | -2 | -18
O=C(/C=C/c1cccc(O)c1)c1ccc(N2CCOCC2)cc1 | 0 | nt | nt | nt | nt | nt
O=C(OC1CCCCC1=O)c1cc(Cl)ccc1[N+](=O)[O-] (stereo not drawn) | -4 | 3 | nt | -4 | 1 | nt
O=C(N/N=C/c1ccc(O)cc1)Nc1cccc2nsnc12 | 4 | 11* | nt | 1 | 0 | nt
O=C(COC(=O)C1CCN(S(=O)(=O)c2cccs2)CC1)NCc1ccc(F)cc1 | 0 | nt | nt | nt | nt | nt
O=C(NCc1ccc2c(c1)OCO2)c1ccc(S(=O)(=O)N2CCCCC2)cc1 | -1 | 2 | -48 | 3 | 3 | -8
O=C1/C(=C\c2ccc(O)c(O)c2)N=C2CCCCCN12 | 3 | nt | nt | nt | nt | nt
CCOc1ccc(N(C)S(=O)(=O)c2ccc3[nH]cc(C(=O)NCC4CCCO4)c(=O)c3c2)cc1 (stereo not drawn) | nt | 4 | -13 | -1 | 11* | -6
N#Cc1c2ccccc2nc2ccccc12 | -2 | nt | nt | nt | nt | nt
CC1=C/C(=N\NC(=S)Nc2cccnc2)CC(C)(C)C1 | 0 | 3 | nt | -8 | 3 | nt
O=Cc1ccc(OCC(=O)Nc2ccccc2C(F)(F)F)cc1 | -5 | 2 | nt | -1 | 2 | nt
COc1c(Br)cc(Br)cc1/C=N/n1c(C)nnc1C | -8 | 5 | -79 | 0 | 0 | 37*
CN(Cc1ccc(Cl)s1)C(=O)CCl | 4 | 3 | nt | -6 | 1 | nt
COc1cc2ccccc2cc1C(=O)NC(=S)Nc1cccc(C(=O)O)c1 | 0 | 2 | nt | -1 | 8.9* | nt
O=C(O)c1ccc(N2C(=O)CC(SC(=Nc3ccccc3)Nc3ccccc3)C2=O)cc1 (stereo not drawn) | -1 | 7 | -40 | -1 | 7 | -4
CCOC(=O)/C(C#N)=C/c1ccc(SC)cc1 | -5 | 2 | nt | 14* | 0 | nt
CCOC(=O)c1c(-c2cccs2)csc1NC(=O)C(C)(C)C | -5 | 1 | -23 | 1 | 8.6* | -11
SMILES | b-catenin transl | MT stabilizer | BB579 growth dn | Efa HMGR inh | RAM inhibit | Yeast lifespan up
CCOC(=O)c1c(CN(C)C)n(-c2ccccc2)c2cc(Br)c(OC)cc12 | -1 | 4 | -61 | 0 | 1 | 26*
CCn1cc(C(=O)N2CCN(c3ccccc3F)CC2)c(=O)c2ccc(C)nc21 | -2 | 2 | nt | -1 | 2 | nt
CCOC(=O)Cc1nn(Cc2ccc(Cl)cc2)c(=O)c2ccccc12 | 0 | 3 | nt | -5 | 5 | nt
CCCn1c(C(C)NC(C)=O)nc2ccccc21 (stereo not drawn) | -1 | 3 | 44* | 0 | 3 | -2
Cc1ccc(S(=O)(=O)n2nnc3ccccc32)c(C)c1C | 1 | 3 | nt | -2 | 2 | nt
Cc1ccc(N=Nc2ccc(O)c3ncccc23)cc1C | 0 | 11 | nt | 0 | 2 | nt
COc1ccccc1OCc1nnc(SCC(=O)c2cc(Cl)ccc2OC)o1 | nt | 1 | -70 | 1 | 9.5* | -36
CC(=O)Oc1cc(C(C)C)c(OCCN(C)C)cc1C | nt | 3 | -42 | 9.7* | 1 | 4
NS(=O)(=O)c1ccc(CCNC(=O)Nc2ccc(Cl)c(Cl)c2)cc1 | -1 | 2 | -58 | -6 | 11* | -7
Cn1c(CO)cnc1SCc1ccc(F)cc1 | -3 | 5 | nt | 15* | 2 | nt
CCOC(=O)c1sc(NC(=O)c2cccnc2)c(C#N)c1C | -5 | 5 | -50 | -2 | 1 | 29*
C=CCNC(=O)CC(=O)N/N=C/c1cccs1 | 0 | 4 | nt | -8 | -1 | nt
Cc1c(C(=O)N/N=C/c2ccccc2)[nH]c2ccc(Cl)cc12 | 56* | 13 | -39 | -3 | 6 | 0
C/C(=N\NC(=S)Nc1ccc(F)cc1)c1ccc2c(c1)OCCO2 | nt | 22* | -18 | -7 | -1 | -7
COc1ccc(N2C(=O)N(Cc3ccccc3F)c3ccccc3S2(=O)=O)cc1 | -1 | 3 | nt | -5 | 7 | nt
c1ccc(-c2cccc(-c3ccccn3)n2)nc1 | -1 | 8 | 99* | -2 | -1 | -29
CC1=CC(=C(C#N)c2nc3ccccc3s2)C=C(C)N1c1ccc(F)cc1 | -1 | 3 | -9 | -1 | 3 | 6
O=C(N/N=C/c1ccc2c(c1)OCO2)c1cc(-c2ccccc2Cl)nc2ccccc12 | nt | 3 | -39 | 3 | 1 | 0
O=C(Nc1nnc(COc2ccc(F)cc2)s1)Nc1ccccc1F | 0 | nt | nt | nt | nt | nt
CCc1ccc(NC(=O)CSc2nnc(-c3n[nH]c4ccccc34)n2-c2ccccc2)cc1 | 0 | 5 | -15 | -5 | 4 | -4
Cn1cccc1C(=O)Nc1nc(-c2ccccn2)cs1 | 1 | 2 | 46* | -1 | 0 | -20
CCOc1ccc(OCc2ccc(C(=O)Nc3ccc(Cl)cn3)o2)cc1 | 2 | 4 | -9 | -4 | 4 | -19
Cn1nc(C(=O)OCc2ccc(F)cc2)c2ccccc2c1=O | 1 | 3 | nt | 2 | 10* | nt
COc1ccc(N2CCN(C(=O)c3c(-c4ccccc4)noc3C)CC2)cc1 | -4 | 5 | -14 | -5 | 3 | 3
O=[N+]([O-])c1ccc(-c2cnc(SC(c3ccccc3)c3ccccc3)[nH]2)cc1 | 0 | 5 | -34 | -3 | 9.5* | -2
COC(=O)c1ccc(CSc2cc(C)c3cccc(C)c3n2)o1 | -1 | 3 | nt | -2 | 8.5* | nt
O=C(NCCc1cccc(Cl)c1)c1cccs1 | 1 | 4 | nt | -5 | -1 | nt
